SKKanGAS inh: blocks kanamycin growth of S. pyogenes SKKanGAS strain; BacTiter-Glo, 6 h; inhibition, % at 7.5 µM; 1.3% of 300,000 active; AID 1662;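 active means mean replicate score, as percent of positive control median, at least 50; inconclusive means mean below 50 but one replicate at or above 50; inactive means mean and every replicate below 50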;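 further: strain carries kanamycin resistance gene driven by streptokinase promoter and grows in 40 µg/ml kanamycin; loss of luminescence reflects streptokinase promoter inhibition or plain growth inhibition; 0% = median of DMSO wells and 100% = positive control at its reference dose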
Calb FLC: affects C. albicans growth with fluconazole | 0.57% of 300,000 active | growth inhibition, % (no concentration beside the values) | C. albicans CaCi-2 (fluconazole-resistant clinical isolate) + fluconazole, Alamar Blue growth, 48 h | AID 1979;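 active means growth inhibition above about 58% in most replicates, limit read from the data, passing the limit was not always enough; inconclusive means exactly half the replicates above a set limit; inactive means most replicates below a set limit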;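 further: all wells also contain fluconazole at 8 µg/ml as a sub-toxic cotreatment; 0% = median of DMSO wells and 100% = median of geldanamycin control wells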
CSC inhib: blocks cancer stem cells. cancer stem cell-like cells viability, luminescence. inhibition, % at 7.5 µM. 1.1% of 300,000 active. AID 2717; in the data active means inhibition above about 75%; inconclusive means no clear call, values can overlap the other calls; tested in HMLE shEcad cells
Beta apoptosis: beta cell apoptosis inhibition; INS-1E cytokine-induced death, ATP luminescence, 48 h; percent of positive-control rescue, neutral wells zero; 0.8% of 300,000 active; protection from apoptosis, % (concentration not given with the values); AID 435005;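 active means Every replicate reaches about 75%, or at least half do and their mean reaches it too, limit read from the data; inconclusive means At least half of replicates reach the limit but their mean does not; inactive means Under half of replicates reach the limit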;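 further: 0% = cytokine-treated negative control wells and 100% = positive control rescue; higher means more ATP so stronger rescue from cytokine killing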
Mdm2-MdmX inh: human Mdm2/MdmX binding inhibition; O15151+Q00987; SaOS-2 split-luciferase Mdm2/MdmX complementation, luminescence; inhibition, % at 8 µM; 3% of 330,000 active; AID 485346;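 active means inhibition of at least 50% at 8 µM in the primary screen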
Target sequence (O15151 whole entry, looked up): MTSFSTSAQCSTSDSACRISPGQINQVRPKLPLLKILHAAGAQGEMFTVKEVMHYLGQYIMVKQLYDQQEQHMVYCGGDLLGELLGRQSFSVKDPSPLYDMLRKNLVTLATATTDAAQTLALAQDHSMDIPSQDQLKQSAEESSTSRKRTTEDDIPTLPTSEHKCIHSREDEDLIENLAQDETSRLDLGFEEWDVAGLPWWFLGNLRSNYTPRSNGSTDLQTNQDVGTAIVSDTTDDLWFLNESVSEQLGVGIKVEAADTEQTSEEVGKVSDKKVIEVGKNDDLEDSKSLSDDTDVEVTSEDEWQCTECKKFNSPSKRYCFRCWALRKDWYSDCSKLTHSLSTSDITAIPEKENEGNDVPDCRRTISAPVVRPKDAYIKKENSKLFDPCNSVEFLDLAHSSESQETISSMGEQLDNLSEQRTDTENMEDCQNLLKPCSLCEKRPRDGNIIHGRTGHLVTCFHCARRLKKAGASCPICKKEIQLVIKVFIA
Target sequence (Q00987 whole entry, looked up): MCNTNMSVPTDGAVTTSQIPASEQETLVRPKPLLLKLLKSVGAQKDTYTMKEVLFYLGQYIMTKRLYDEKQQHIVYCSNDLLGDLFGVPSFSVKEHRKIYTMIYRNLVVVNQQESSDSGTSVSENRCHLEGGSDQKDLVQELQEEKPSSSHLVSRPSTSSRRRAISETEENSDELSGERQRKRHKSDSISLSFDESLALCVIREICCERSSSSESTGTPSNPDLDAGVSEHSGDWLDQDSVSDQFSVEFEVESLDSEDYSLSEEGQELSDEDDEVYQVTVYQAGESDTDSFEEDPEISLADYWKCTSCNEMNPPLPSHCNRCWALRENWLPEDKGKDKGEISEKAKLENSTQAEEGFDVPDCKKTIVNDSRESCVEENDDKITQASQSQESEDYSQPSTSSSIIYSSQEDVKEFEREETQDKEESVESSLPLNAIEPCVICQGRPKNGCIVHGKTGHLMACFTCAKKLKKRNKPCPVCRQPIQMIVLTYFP
T cruzi repl: blocks replication of Trypanosoma cruzi; AID 1885; inhibition, % (no concentration beside the values); T. cruzi beta-gal in NIH3T3, luminescence, 90 h; 1.4% of 300,000 active;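 active means mean inhibition across valid replicates above about 55%, limit read from the data; inconclusive means mean below that limit but half or more replicates reach it; inactive means mean below it, under half of replicates reach it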;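 further: signal also drops with host cell toxicity which is not excluded here; 0% = plate median of DMSO wells and 100% = zero luminescence signal; higher percent means less beta-gal luminescence so fewer parasites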
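compound dosing = single 50 nL compound addition per well in DMSO | material = NIH/3T3 host cells with β-galactosidase reporter T. cruzi | input = 5,000 host fibroblasts per well | timing = ≥90 h infection period, 3 h prior cell attachment | read-out basis = percent inhibition of parasite-derived β-gal signal | detection = GalScreen β-gal luminescence, detergent lysis, 60 min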
Mdm2 MdmX conf: confirmation of human Mdm2/MdmX interaction inhibitors. shares compounds with Mdm2-MdmX inh. Mdm2-MdmX binding, luminescent assay. 55% of 10,000 active. inhibition, % at 8 µM. AID 489028; in the data active means inhibition above about 40%
Full FLuc ctr: inhibits full-length luciferase, flagging false Mdm2/MdmX hits; shares compounds with Mdm2-MdmX inh; SaOS-2 full-length luciferase counterscreen, luminescence; inhibition, % at 8 µM; 77% of 6,200 active; AID 504607;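 active means mean inhibition at 8 µM reaching about 37%, which flags the compound as non-specific, limit read from the data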;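 further: p53-null SaOS-2 cells with luciferase driven by a doxycycline-inducible promoter; compound on cells about two nights before reading with doxycycline added after day one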
* marks the source's active call; other numbers are inactive results; ? = inconclusive; nt = no result given. Hits are enriched below; roughly 5.7% of the tested compounds scored in any of these assays.

SMILES | SKKanGAS inh | Calb FLC | CSC inhib | Beta apoptosis | Mdm2-MdmX inh | T cruzi repl | Mdm2 MdmX conf | Full FLuc ctr
O=C1[C@@H]2Cc3c([nH]c4ccccc34)C(c3cccc(Br)c3)N2C(=O)CN1C1CCN(Cc2ccccc2)CC1 (stereo partly drawn) | 26 | -3 | 82* | 23 | 88* | 65* | 39 | 73*
OCC[C@H]1C[C@H](O)[C@@H](O)[C@]2(CCCc3ccccc3O2)O1 | nt | nt | -8 | -11 | 11 | nt | nt | nt
C=CCNC(=S)N/N=C/c1cn(-c2ccccc2)nc1-c1ccc(OC)cc1 | -3 | 28 | -8 | 4 | 51* | -2 | 16 | nt
Cc1cc(C)c2cc(C#N)c(SCC(=O)Nc3ccc4c(c3)OCO4)nc2c1 | -2 | -1 | 5 | 6 | 80* | 1 | 5 | nt
O=C(Nc1ccc(-c2nc3ccccc3[nH]2)cc1)c1ccc2c(c1)OCO2 | 21 | 6 | -9 | 33 | 90* | 4 | 67* | 29
O=C(CCCN1C(=O)/C(=C/c2ccccc2Cl)SC1=S)N1CCCC1 | 4 | nt | 14 | -42 | 76* | 14 | 31 | nt
CCCS(=O)(=O)c1ncc(Cl)c(C(=O)Nc2ccc(S(=O)(=O)Nc3ncccn3)cc2)n1 | 1 | -26 | -1 | 1 | 7 | -3 | nt | nt
CC1CCc2nc(NC(=O)C3CC3)sc2C1 (stereo not drawn) | -1 | 19 | -16 | 3 | -5 | 34 | nt | nt
Cc1cccc(OCC(=O)Nc2ccc3nc(C)sc3c2)c1 | -3 | 11 | -8 | -1 | 2 | -20 | nt | nt
COc1ccc(NS(=O)(=O)c2cc(NC(=O)c3ccc(=O)[nH]c3)ccc2N2CCCC2)cc1 | 20 | 12 | 133* | 1 | 82* | -14 | 73* | 43*
Cc1cccc(NC(=O)c2nc[nH]c2C(=O)NCCN(CCNC(=O)c2[nH]cnc2C(=O)Nc2cccc(C)c2)CCNC(=O)c2[nH]cnc2C(=O)Nc2cccc(C)c2)c1 | nt | nt | 28 | -6 | 86* | nt | 51* | 39*
CCCCn1c(N)c(N(CC(C)C)C(=O)c2ccc(-c3ccc(C(C)=O)cc3)o2)c(=O)[nH]c1=O | -13 | -7 | 0 | nt | -8 | 0 | nt | nt
CCOc1ccc(C(NC(=O)c2ccco2)c2ccc(OC)c(OC)c2)cc1 (stereo not drawn) | 1 | -17 | -26 | -7 | 17 | -4 | nt | nt
COc1ccc(C(=O)Nc2ccccc2C(=O)NC(C(=O)NCc2ccco2)C(C)C)cc1 (stereo not drawn) | 3 | 12 | 7 | 11 | 74* | -12 | -9 | nt
Cc1cccc(-n2ncc3c(=O)[nH]c(SCC(=O)NCCC4=CCCCC4)nc32)c1 | nt | nt | nt | -3 | 90* | nt | 5 | nt
CN(C)c1ncnc2c1ncn2C1OC(CO)C(O)C1O (stereo not drawn) | -1 | -2 | nt | 69 | 76* | ? | 43* | 20
O=C(CSc1nc(-c2ccccc2)c(-c2ccccc2)[nH]1)NCc1ccco1 | 1 | 13 | 56 | -5 | 53* | 5 | 56* | 73*
CCOC(=O)/C(C#N)=C/c1cc2ccccc2nc1Cl | -1 | 2 | 0 | 1 | 27 | 0 | nt | nt
O=C(O)c1ccc(N2C(=O)/C(=C/C=C/c3ccccc3)SC2=S)cc1 | -7 | 27 | -1 | -1 | 19 | -15 | nt | nt
CSc1nc2ccccc2cc1/C=C(\C#N)c1cccc(Cl)c1 | -3 | 0 | ? | 20 | 57* | 2 | 56* | 58*
Brc1ccc(-c2nnc3ccc(N4CCN(c5ccccc5)CC4)nn23)cc1 | -7 | -3 | -2 | -5 | 100* | 10 | 45* | 77*
CC(C(=O)c1ccc(-c2ccccc2)cc1)[n+]1cccc(NC(=O)c2ccccc2)c1 (stereo not drawn) | 1 | 58 | 17 | 7 | 3 | 3 | nt | nt
CCOc1cc(CNc2ccc3c(c2)OCCO3)cc(Br)c1OCC | 0 | -4 | 54 | 17 | 73* | 43 | 70* | 62*
CC(=O)Nc1ccc(NC(=O)C(C)OC(=O)CNC(=O)c2ccc(-c3ccccc3)cc2)cc1 (stereo not drawn) | 3 | 7 | -6 | 0 | -6 | -10 | nt | nt
COc1cccc(-n2c(SCC(=O)N3CCOCC3)nc3c([nH]c4ccccc43)c2=O)c1 | 5 | 6 | -9 | -3 | 65* | 20 | 13 | nt
SMILES | SKKanGAS inh | Calb FLC | CSC inhib | Beta apoptosis | Mdm2-MdmX inh | T cruzi repl | Mdm2 MdmX conf | Full FLuc ctr
COc1cccc(C(=O)OC2CCCN(C)C2)c1 (stereo not drawn) | 3 | -1 | 12 | -3 | 3 | -16 | nt | nt
C/C(=N\Nc1nc2ccccc2[nH]1)c1ccc([N+](=O)[O-])cc1 | 13 | 0 | 8 | 26 | 55* | 13 | 2 | nt
CCOC(=O)C1=CN(Cc2cccc(F)c2)S(=O)(=O)NC1CCc1ccccc1 (stereo not drawn) | nt | nt | nt | nt | 61* | nt | 29 | 47*
CN(C)CCCN(C(=O)c1ccc2ccccc2c1)c1nc2cc3c(cc2s1)OCO3 | 2 | -9 | 5 | -20 | 77* | 30 | 46* | 61*
Cc1c(C(=O)Nc2ccc(N3CCOCC3)cc2)oc2ccccc12 | -1 | -6 | 4 | 3 | -22 | -4 | nt | nt
Oc1cccc(-c2nc3c4c(ncn3n2)-c2ccccc2CC42CCCC2)c1 | 106* | 21 | 111* | -4 | 58* | 30 | 7 | nt
Oc1c(Cl)cc(CN2CCOCC2)c2cccnc12 | nt | nt | nt | 29 | 78* | nt | 84* | 42*
CC(=O)Nc1ccc(N/C(N)=N/c2nc(C)cc(C)n2)cc1 | -6 | -14 | 0 | nt | 13 | -19 | nt | nt
CCOC(=O)C1=CN(Cc2ccco2)S(=O)(=O)N(CC)C1c1cccc(OC)c1 (stereo not drawn) | nt | nt | nt | nt | -19 | nt | nt | nt
Clc1ccc(OCCCNCc2ccccc2)c(Br)c1 | 2 | 13 | -2 | 17 | 65* | 37 | 24 | nt
COCCN=c1scc(-c2ccco2)n1/N=C/c1ccc(O)c(O)c1O | nt | nt | 1 | -8 | 2 | nt | nt | nt
Cc1cc(C)c2sc(N(CCCN(C)C)C(=O)CN3C(=O)c4ccccc4C3=O)nc2c1 | 3 | -23 | -8 | -5 | 22 | 51 | nt | nt
O=[N+]([O-])c1ccc(O)c(C2=NNC(c3ccccc3F)C2)c1 (stereo not drawn) | 16 | 39 | 37 | 27 | 8 | 4 | nt | nt
O=C(Nc1cccc(Cl)c1)O/N=C\c1ccncc1 | 2 | -7 | -5 | -7 | 15 | -3 | nt | nt

Compound activity as filed in PubChem.
